ChEMBL document CHEMBL4706538, “Novel pleuromutilin derivatives with substituted 6-methylpyrimidine: Design, synthesis and antibacterial evaluation” (2020)
Converted amounts (≈) assume the structure as drawn. The source made the active and inactive calls. The calls are words filed in the database; no cut-off is given here.

Key:
Escherichia coli = assay: Antibacterial activity against Escherichia coli CICC 10389 measured after 18 to 24 hrs by microtiter dilution method; assay type: functional; settings: time 18-24 hrs
In short: (§1)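 Compounds were taken up in 25% DMSO at 64 μg/mL and serially diluted two-fold in water (11 dilutions). Log-phase bacteria grown in MHB were diluted to 10^5-10^6 CFU/mL and mixed 1:1 with the dilutions. Plates were incubated at 37 °C for 18-24 h. MIC was the lowest concentration giving no growth by OD492, averaged over three independent experiments.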

Staphylococcus aureus [1] = assay: Bacteriostatic activity against Staphylococcus aureus BNCC 337371 assessed as reduction in bacterial load at 2 to 4 times MIC incubated for 8 hrs prior to 10 fold dilution followed by replating on MH agar plate and measured after 24 hrs by time-kill assay relative to control; assay type: functional; settings: time 32 hrs
In short: (§2)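 MRSA-337371 was grown in Mueller-Hinton broth at 37 °C for 6 h with shaking, then diluted to about 6×10^5 CFU/mL. It was exposed to 0.5, 1, 2 and 4× MIC. Samples taken at 0, 2, 4, 6, 8, 12 and 24 h were serially diluted 10-fold in 0.9% saline and plated on MH agar at 37 °C for 24 h. Colonies were counted as log10 CFU/mL, in triplicate.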

Staphylococcus aureus [2] = assay: Antibacterial activity against Staphylococcus aureus BNCC 337371 infected in ip dosed Kunming mouse assessed as increase in mouse survival measured after 7 days; assay type: functional; settings: for ED50: BNCC 337371, ip, 168 h, time 7 day; for Activity: time 7.0 day
In short: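 Neutropenic 6-8 week Kunming mice (cyclophosphamide 150 mg/kg ip for four days, then 100 mg/kg one day before inoculation) were infected ip with 0.5 mL MRSA-337371 at 10^8 CFU/mL. About 1 h later they were dosed ip at 5, 8, 15, 25 or 40 mg/kg in DMSO:Tween-80:water 0.5:0.5:9 (10 per group). Mice were observed twice daily, survival was read at day 7, and ED50 was calculated by the Bliss method.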

Staphylococcus aureus [3] = assay: Bacteriostatic activity against Staphylococcus aureus BNCC 337371 assessed as reduction in bacterial load incubated for 2 to 24 hrs prior to 10 fold dilution followed by replating on MH agar plate and measured after 24 hrs by time-kill assay; assay type: functional, organism-based; settings: time 2-24 hrs; in short: as §2
Enterococcus faecalis = assay: Antibacterial activity against Enterococcus faecalis measured after 18 to 24 hrs by microtiter dilution method; assay type: functional; settings: time 18-24 hrs; in short: as §1
Staphylococcus aureus [4] = assay: Antibacterial activity against Staphylococcus aureus BNCC 337371 infected in Kunming mouse assessed as bacterial load in lung at 20 to 40 mg/kg, ip measured after 2 days by colony counting method (reference value: 4.8 log10CFU/ml); assay type: functional; settings: dose 20-40 mg/kg; time 2 day
In short: (§3)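 Kunming mice (SPF, 6-8 weeks) were made neutropenic with ip cyclophosphamide, 150 mg/kg for four days and 100 mg/kg one day before infection. They were infected ip with 0.5 mL of MRSA-337371 at 10^8 CFU/mL. About 1 h later, compound was given ip in 0.5 mL vehicle (DMSO:Tween-80:water 0.5:0.5:9). After 2 d of treatment, lung, kidney and liver were weighed, homogenized in saline, diluted 10-fold, plated on MH agar at 37 °C for 24 h in triplicate, and expressed as CFU/g.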

Streptococcus agalactiae = assay: Antibacterial activity against Streptococcus agalactiae measured after 18 to 24 hrs by microtiter dilution method; assay type: functional; settings: time 18-24 hrs; in short: as §1
Staphylococcus aureus [5] = assay: Antibacterial activity against Staphylococcus aureus ATCC 25923 measured after 18 to 24 hrs by microtiter dilution method; assay type: functional; settings: time 18-24 hrs; in short: as §1
Staphylococcus aureus [6] = assay: Antibacterial activity against Staphylococcus aureus BNCC 337371 measured after 18 to 24 hrs by microtiter dilution method; assay type: functional; settings: time 18-24 hrs; in short: as §1
[7] = tested on: Streptococcus dysgalactiae; assay: Antibacterial activity against Streptococcus dysgalactiae measured after 18 to 24 hrs by microtiter dilution method; assay type: functional; settings: time 18-24 hrs; in short: as §1
Staphylococcus aureus [8] = assay: Antibacterial activity against Staphylococcus aureus BNCC 337371 infected in Kunming mouse assessed as reduction in infiltration of neutrophils cells at 20 to 40 mg/kg, ip measured after 2 days by H and E staining based light microscopic analysis; assay type: functional, organism-based; settings: dose 20-40 mg/kg, time 2.0 day
In short: (§4)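 In neutropenic Kunming mice infected ip with MRSA-337371 and treated ip, lungs were taken after 2 d of treatment. They were fixed in 10% buffered formalin, embedded in paraffin, cut into 4 μm sections, stained with H&E and examined by light microscopy against normal and untreated infected groups.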

Pasteurella multocida = assay: Antibacterial activity against Pasteurella multocida CVCC 1659 measured after 18 to 24 hrs by microtiter dilution method; assay type: functional; settings: time 18-24 hrs; in short: as §1
[9] = tested on: Staphylococcus epidermidis; assay: Antibacterial activity against Staphylococcus epidermidis ATCC 51625 measured after 18 to 24 hrs by microtiter dilution method; assay type: functional; settings: time 18-24 hrs; in short: as §1
Staphylococcus aureus [10] = assay: Antibacterial activity against Staphylococcus aureus BNCC 337371 infected in Kunming mouse assessed as reduction in bacterial load in liver at 20 to 40 mg/kg, ip measured after 2 days by colony counting method; assay type: functional, organism-based; settings: dose 20-40 mg/kg, time 2.0 day; in short: as §3
Staphylococcus aureus [11] = assay: Antibacterial activity against Staphylococcus aureus BNCC 337371 infected in Kunming mouse assessed as reduction in local congestion in lung at 20 to 40 mg/kg, ip measured after 2 days by H and E staining based light microscopic analysis; assay type: functional, organism-based; settings: dose 20-40 mg/kg, time 2.0 day; in short: as §4
Staphylococcus aureus [12] = assay: Antibacterial activity against Staphylococcus aureus BNCC 337371 infected in Kunming mouse assessed as reduction in bacterial load in kidney at 20 to 40 mg/kg, ip measured after 2 days by colony counting method; assay type: functional, organism-based; settings: dose 20-40 mg/kg, time 2.0 day; in short: as §3
Staphylococcus aureus [13] = assay: Antibacterial activity against Staphylococcus aureus BNCC 337371 infected in Kunming mouse assessed as thickening of alveolar septum and wall at 20 mg/kg, ip measured after 2 days by H and E staining based light microscopic analysis; assay type: functional, organism-based; settings: time 2.0 day; in short: as §4
Staphylococcus aureus [14] = assay: Antibacterial activity against Staphylococcus aureus BNCC 337371 infected in Kunming mouse assessed as reduction in inflammatory cell infiltration in pulmonary interstitium at 40 mg/kg, ip measured after 2 days by H and E staining based light microscopic analysis; assay type: functional, organism-based; settings: time 2.0 day; in short: as §4
Staphylococcus aureus [15] = assay: Antibacterial activity against Staphylococcus aureus BNCC 337371 infected in Kunming mouse assessed as reduction in lung tissue damage at 20 to 40 mg/kg, ip measured after 2 days by H and E staining based light microscopic analysis; assay type: functional, organism-based; settings: dose 20-40 mg/kg, time 2.0 day; in short: as §4
Staphylococcus aureus [16] = assay: Antibacterial activity against Staphylococcus aureus BNCC 337371 infected in Kunming mouse assessed as reduction in bacterial load in lung at 20 to 40 mg/kg, ip measured after 2 days by colony counting method; assay type: functional, organism-based; settings: dose 20-40 mg/kg, time 2.0 day; in short: as §3

SMILES	MIC (Escherichia coli)	MIC (Enterococcus faecalis)	MIC (Streptococcus agalactiae)	MIC (Staphylococcus aureus [5])	MIC (Staphylococcus aureus [6])	MIC [7]	MIC (Pasteurella multocida)	MIC [9]	fold change (FC) (Staphylococcus aureus [1])	ED50 (Staphylococcus aureus [2])	Activity (Staphylococcus aureus [2])	Activity (Staphylococcus aureus [3])	Activity (Staphylococcus aureus [10])	also measured
C=C[C@]1(C)C[C@@H](OC(=O)CSCCN(CC)CC)[C@]2(C)[C@H](C)CC[C@]3(CCC(=O)[C@H]32)[C@@H](C)[C@@H]1O [TIAMULIN]	52.5 µM (≈ 25.9 µg/mL)	52.5 µM (≈ 25.9 µg/mL)	0.2 µM (≈ 0.0988 µg/mL)	0.82 µM (≈ 0.405 µg/mL)	0.82 µM (≈ 0.405 µg/mL)	0.2 µM (≈ 0.0988 µg/mL)	3.28 µM (≈ 1.62 µg/mL)	0.82 µM (≈ 0.405 µg/mL)	1	25.9 mg/kg	Dose-dependent effect	Dose-dependent effect	inactive	Activity (Staphylococcus aureus [4]): 1.1 log10CFU/ml; Activity (Staphylococcus aureus [8]): Active; Activity (Staphylococcus aureus [11]): Active
C=C[C@]1(C)C[C@@H](OC(=O)CSc2nc(C)cc(N3CCNCC3)n2)[C@@]2(C)[C@H](C)CC[C@]3(CCC(=O)[C@H]32)[C@@H](C)[C@@H]1O	> 56.1 µM	14 µM (≈ 8.01 µg/mL)	0.11 µM (≈ 0.0628 µg/mL)	0.11 µM (≈ 0.0628 µg/mL)	0.11 µM (≈ 0.0628 µg/mL)	0.05 µM (≈ 0.0285 µg/mL)	28.1 µM (≈ 16 µg/mL)	0.22 µM (≈ 0.126 µg/mL)	–	–	–	–	–	–
C=C[C@]1(C)C[C@@H](OC(=O)CSc2nc(C)cc(N3CCCC3)n2)[C@@]2(C)[C@H](C)CC[C@]3(CCC(=O)[C@H]32)[C@@H](C)[C@@H]1O	> 57.6 µM	14.4 µM (≈ 8.01 µg/mL)	0.06 µM (≈ 0.0333 µg/mL)	0.06 µM (≈ 0.0333 µg/mL)	0.06 µM (≈ 0.0333 µg/mL)	0.06 µM (≈ 0.0333 µg/mL)	14.4 µM (≈ 8.01 µg/mL)	0.11 µM (≈ 0.0611 µg/mL)	>=2	18 mg/kg	Dose-dependent effect	Dose-dependent effect	inactive	Activity (Staphylococcus aureus [12]): Active; Activity (Staphylococcus aureus [13]): Active; Activity (Staphylococcus aureus [14]): Active; Activity (Staphylococcus aureus [15]): Active; Activity (Staphylococcus aureus [16]): Active

Continued, in another order:

MIC (Escherichia coli)	MIC (Enterococcus faecalis)	MIC (Streptococcus agalactiae)	MIC (Staphylococcus aureus [5])	MIC (Staphylococcus aureus [6])	MIC [7]	MIC (Pasteurella multocida)	MIC [9]	SMILES	fold change (FC) (Staphylococcus aureus [1])	ED50 (Staphylococcus aureus [2])	Activity (Staphylococcus aureus [2])	Activity (Staphylococcus aureus [3])	Activity (Staphylococcus aureus [10])	also measured
> 56 µM	28 µM (≈ 16 µg/mL)	0.11 µM (≈ 0.0629 µg/mL)	0.11 µM (≈ 0.0629 µg/mL)	0.22 µM (≈ 0.126 µg/mL)	0.22 µM (≈ 0.126 µg/mL)	14 µM (≈ 8 µg/mL)	0.11 µM (≈ 0.0629 µg/mL)	C=C[C@]1(C)C[C@@H](OC(=O)CSc2nc(C)cc(N3CC[C@@H](O)C3)n2)[C@@]2(C)[C@H](C)CC[C@]3(CCC(=O)[C@H]32)[C@@H](C)[C@@H]1O	–	–	–	–	–	–
> 62 µM	31 µM (≈ 16 µg/mL)	0.24 µM (≈ 0.124 µg/mL)	0.24 µM (≈ 0.124 µg/mL)	0.24 µM (≈ 0.124 µg/mL)	0.12 µM (≈ 0.062 µg/mL)	62 µM (≈ 32 µg/mL)	0.24 µM (≈ 0.124 µg/mL)	C=C[C@]1(C)C[C@@H](OC(=O)CSc2nc(C)cc(OC)n2)[C@@]2(C)[C@H](C)CC[C@]3(CCC(=O)[C@H]32)[C@@H](C)[C@@H]1O	–	–	–	–	–	–
